Experimental data: ChEMBL document CHEMBL1144934, “Efficacious and orally bioavailable thrombin inhibitors based on a 2,5-thienylamidine at the P1 position: discovery of N-carboxymethyl-d-diphenylalanyl-l-prolyl[(5-amidino-2-thienyl)methyl]amide” (J Med Chem, 2003)
Several values for one entry are separate records, joined by “and”; a condition that tells them apart may be missing. Equal values may be shown once.

Assays:
[1] = Area under curve (AUC) was determine after intravenous dosing at 10 mg/kg; format: ADME, organism-based; set-up: dose 10 mg/kg, route intravenous; conditions: in vivo
[2] = Half life of compound was determined after intravenous dosing at 10 mg/kg in rat; format: ADME, organism-based; set-up: dose 10 mg/kg, route intravenous; conditions: in vivo
Method in brief: (§1)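 Male Sprague–Dawley rats (250–300 g), femoral artery and vein cannulated under light ether anesthesia; after recovery, 10 mg/kg given via femoral vein. Arterial blood sampled at 0, 1, 5, 15, 30, 60, 90, 120, 180, 240 min, collected into heparinized tubes, deproteinized with 2 volumes methanol, centrifuged; supernatant analyzed by HPLC (0.1% TFA/acetonitrile 81:19).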

[3] = Steady state volume of distribution (Vdss) was determined after intravenous dosing at 10 mg/kg in rat; format: ADME, organism-based; set-up: dose 10 mg/kg, route intravenous; conditions: in vivo, read-out: Vdss; method in brief: as §1
Prothrombin = Prothrombin (Homo sapiens, UniProt P00734); experiment: In vitro inhibition constant (Ki) against human thrombin
[4] = Bioavailability in rat; format: ADME, organism-based; conditions: in vivo
[5] = Clearance value was determined after intravenous dosing at 10 mg/kg in rat; format: ADME, organism-based; set-up: dose 10 mg/kg, route intravenous; conditions: in vivo; method in brief: as §1
[6] = Time of maximum plasma concentration of compound in monkey at 5 mg/kg was determined; format: functional, organism-based; set-up: dose 5 mg/kg
Trypsin = Trypsin (Homo sapiens, UniProt P07477+P07478+P35030); experiment: In vitro inhibition constant (Ki) against human trypsin was determined; format: protein assay
[7] = Clearance value was determined after intravenous dosing at 2.5 mg/kg; format: functional, organism-based; set-up: dose 2.5 mg/kg
[8] = Area under curve (AUC) was determine after oral dosing at 20 mg/kg in monkey
[9] = biological target: Tissue-type plasminogen activator (Homo sapiens, UniProt P00750); experiment: In vitro inhibition constant (Ki) against human Tissue type plasminogen activator was determined
Tissue-type plasminogen activator, sequence (P00750 whole entry): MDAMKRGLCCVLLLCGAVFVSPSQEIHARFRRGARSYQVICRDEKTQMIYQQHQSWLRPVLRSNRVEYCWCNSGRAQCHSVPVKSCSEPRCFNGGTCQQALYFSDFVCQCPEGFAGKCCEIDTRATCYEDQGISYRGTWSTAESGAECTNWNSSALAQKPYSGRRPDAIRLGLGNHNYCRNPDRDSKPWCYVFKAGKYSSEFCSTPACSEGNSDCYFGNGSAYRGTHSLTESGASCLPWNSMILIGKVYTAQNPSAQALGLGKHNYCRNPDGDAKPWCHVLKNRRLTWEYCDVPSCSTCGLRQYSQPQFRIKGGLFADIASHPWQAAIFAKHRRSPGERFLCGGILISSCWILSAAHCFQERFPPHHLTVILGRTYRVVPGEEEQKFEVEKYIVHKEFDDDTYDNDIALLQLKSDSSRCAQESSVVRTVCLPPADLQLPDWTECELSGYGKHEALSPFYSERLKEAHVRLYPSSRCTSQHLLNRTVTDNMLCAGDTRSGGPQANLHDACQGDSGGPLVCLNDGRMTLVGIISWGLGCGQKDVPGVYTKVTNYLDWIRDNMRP

[10] = In vitro metabolic stability was determined using liver S9 fraction from monkey at initial concentration of 20 uM; format: ADME, subcellular; conditions: simiiformes, read-out: Recovery
Method in brief: (§2)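 Liver S9 (9000g supernatant of homogenate in Tris-acetate pH 7.4, KCl, EDTA) from rat, dog, monkey (pooled, n = 2) or human (n = 2); 20 µM final compound with NADPH generating system and S9 6.72 mg/mL in 100 mM phosphate pH 7.4, 37 °C. Samples methanol-deproteinized, HPLC; recovery after 30 min reported; no-NADPH control.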

[11] = Steady state volume of distribution (Vdss) was evaluated at 2 mg/kg after intravenous dosing in monkey; format: functional, organism-based; set-up: dose 2 mg/kg
Homo sapiens [12] = organism: Homo sapiens
[13] = Half life of compound (t 1/2) was evaluated at 2.5 mg/kg after intravenous dosing; format: functional, organism-based; set-up: dose 2.5 mg/kg
[14] = biological target: Thrombin and coagulation factor X (Homo sapiens) (UniProt P00734+P00742); experiment: Selectivity of compound was determined between thrombin and human factor Xa; format: protein assay
Thrombin and coagulation factor X (Homo sapiens), sequence (P00742 whole entry, looked up, other chains not shown): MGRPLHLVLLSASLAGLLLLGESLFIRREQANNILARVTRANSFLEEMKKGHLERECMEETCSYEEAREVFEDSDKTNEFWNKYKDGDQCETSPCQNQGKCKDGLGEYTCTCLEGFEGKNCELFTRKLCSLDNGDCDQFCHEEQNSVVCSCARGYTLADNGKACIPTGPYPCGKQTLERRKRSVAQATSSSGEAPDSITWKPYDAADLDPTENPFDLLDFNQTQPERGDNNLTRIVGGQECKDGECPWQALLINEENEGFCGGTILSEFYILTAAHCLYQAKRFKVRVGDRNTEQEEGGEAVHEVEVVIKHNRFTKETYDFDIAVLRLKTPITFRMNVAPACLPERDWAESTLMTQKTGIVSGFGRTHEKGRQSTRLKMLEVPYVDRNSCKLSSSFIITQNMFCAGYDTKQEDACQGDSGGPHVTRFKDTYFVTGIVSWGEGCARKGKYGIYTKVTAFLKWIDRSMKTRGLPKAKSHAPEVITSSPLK

Homo sapiens [15] = organism: Homo sapiens; experiment: (§3) In vitro metabolic stability was determined using liver S9 fraction from human at initial concentration of 20 uM; format: ADME; conditions: 20 µM; method in brief: as §2
[16] = as §3; format: ADME; conditions: liver S9 fraction, read-out: Recovery; method in brief: as §2
Canis lupus familiaris [17] = experiment: Area under curve (AUC) was determine after intravenous dosing at 2.5 mg/kg in dog
[18] = Area under curve (AUC) was determine after postoral dosing at 5 mg/kg in dog; format: functional, organism-based; set-up: dose 5 mg/kg
[19] = Half life of compound (t 1/2) was evaluated at 20 mg/kg after postoral dosing in monkey; format: functional, organism-based; set-up: dose 20 mg/kg
Canis lupus familiaris [20] = experiment: Bioavailability of compound (F %) was evaluated at 5 mg/kg in dog; format: functional, organism-based
[21] = Area under curve (AUC) was determined after intravenous dosing at 10 mg/kg in rat; format: ADME, organism-based; set-up: dose 10 mg/kg, route intravenous; conditions: in vivo; method in brief: as §1
[22] = Selectivity of compound was determined between thrombian and human t-PA
Rattus norvegicus [23] = organism: Rattus norvegicus; experiment: Ex vivo concentration of inhibitor to double the activated clotting time was measured in rat plasma; format: functional
[24] = Half life of compound (t 1/2) was evaluated at 5 mg/kg after postoral dosing; format: functional, organism-based; set-up: dose 5 mg/kg
[25] = In vitro metabolic stability was determined using liver S9 fraction from dog at initial concentration of 20 uM; format: ADME, Canis lupus familiaris; conditions: read-out: Recovery; method in brief: as §2
[26] = Clearance was determined after intravenous dosing at 2 mg/kg in monkey; format: functional, organism-based; set-up: dose 2 mg/kg
Rattus norvegicus [27] = experiment: Ex vivo activated clotting time was measured in rat plasma at 1 mg/kg; format: functional
[28] = biological target: Thrombin & trypsin (Homo sapiens) (UniProt P00734+P07477+P07478+P35030); experiment: Selectivity of compound was determined between thrombin and human trypsin; format: protein assay
Coagulation factor X = Coagulation factor X (Homo sapiens, UniProt P00742); experiment: In vitro inhibition constant (Ki) against human Coagulation factor X was determined
Coagulation factor X, sequence (P00742 41-179 limits assumed): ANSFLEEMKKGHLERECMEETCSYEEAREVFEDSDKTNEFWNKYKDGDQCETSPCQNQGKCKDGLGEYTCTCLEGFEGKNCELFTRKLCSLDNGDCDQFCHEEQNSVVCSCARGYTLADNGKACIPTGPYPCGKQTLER
Coagulation factor X, sequence (P00742 235-488 limits assumed): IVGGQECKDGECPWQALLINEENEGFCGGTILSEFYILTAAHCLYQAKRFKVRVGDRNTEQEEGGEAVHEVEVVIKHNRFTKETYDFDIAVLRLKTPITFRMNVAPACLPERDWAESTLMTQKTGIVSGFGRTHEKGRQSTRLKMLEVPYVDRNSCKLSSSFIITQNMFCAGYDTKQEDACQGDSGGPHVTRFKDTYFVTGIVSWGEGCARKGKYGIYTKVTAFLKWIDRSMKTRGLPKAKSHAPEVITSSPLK

Primates = experiment: Bioavailability of compound(F %) was evaluated at mg/kg in Monkey; format: functional, organism-based
[29] = system: thrombin (Homo sapiens) & trypsin (Bos taurus); experiment: Selectivity of compound was determined between thrombin and bovine trypsin
[30] = Maximal plasma concentration in dogs after 5 mg/kg oral dose; format: ADME, organism-based, Canis lupus familiaris; set-up: dose 5 mg/kg, route oral; conditions: dog
Rattus norvegicus [31] = experiment: In vivo inhibition of thrombus formation in thromboplastin-induced deep vein thrombosis (DVT) rat model after iv bolus dosing at 1 mg/kg; format: functional
[32] = Area under curve (AUC) was determine after intravenous dosing at 2 mg/kg in monkey; format: functional, organism-based; set-up: dose 2 mg/kg
Plasminogen = Plasminogen (Homo sapiens, UniProt P00747); experiment: In vitro inhibition constant (Ki) against human plasmin was determined
Plasminogen, sequence (P00747 97-580 limits assumed): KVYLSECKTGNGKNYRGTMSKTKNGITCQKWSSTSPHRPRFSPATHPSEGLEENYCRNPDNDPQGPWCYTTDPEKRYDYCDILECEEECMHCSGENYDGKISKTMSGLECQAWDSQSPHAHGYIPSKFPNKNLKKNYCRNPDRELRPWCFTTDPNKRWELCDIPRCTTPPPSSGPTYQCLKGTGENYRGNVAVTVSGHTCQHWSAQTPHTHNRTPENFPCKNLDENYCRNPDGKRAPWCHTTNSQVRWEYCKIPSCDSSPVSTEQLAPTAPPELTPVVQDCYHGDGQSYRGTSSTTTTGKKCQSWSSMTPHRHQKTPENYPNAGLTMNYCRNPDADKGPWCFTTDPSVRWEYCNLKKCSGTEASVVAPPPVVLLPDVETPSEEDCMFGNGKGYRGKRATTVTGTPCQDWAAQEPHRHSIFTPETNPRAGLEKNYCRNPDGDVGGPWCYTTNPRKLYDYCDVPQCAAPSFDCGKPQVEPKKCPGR
Plasminogen, sequence (P00747 581-810 limits assumed): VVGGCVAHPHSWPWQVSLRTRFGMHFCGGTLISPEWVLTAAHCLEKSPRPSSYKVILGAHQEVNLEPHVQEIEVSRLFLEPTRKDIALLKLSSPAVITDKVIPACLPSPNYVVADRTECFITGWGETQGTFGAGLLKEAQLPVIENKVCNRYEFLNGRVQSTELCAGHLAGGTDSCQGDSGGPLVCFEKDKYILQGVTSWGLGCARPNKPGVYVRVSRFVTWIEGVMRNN

Rattus norvegicus [33] = organism: Rattus norvegicus; experiment: In vitro concentration of inhibitor to double the activated partial thromboplastin time was evaluated in rat; format: functional
Method in brief: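 Rat plasma mixed with inhibitor and an equal volume of aPTT reagent (Platelin LS), incubated 5 min at 37 °C, then 100 μL of 25 mM CaCl2 added. Clotting time read on an automatic coagulometer. Value taken as the inhibitor concentration that doubles aPTT.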

[34] = Half life of compound (t 1/2) was evaluated at 2 mg/kg after intravenous dosing in monkey; format: functional, organism-based; set-up: dose 2 mg/kg
[35] = Steady state volume of distribution (Vdss) was evaluated at 2.5 mg/kg after intravenous dosing; format: functional, organism-based; set-up: dose 2.5 mg/kg
[36] = Maximal plasma concentration in monkeys after 20 mg/kg oral dose; conditions: cynomolgus monkey
[37] = Selectivity of compound was determined between thrombin and human plasmin
Serine protease 1 = biological target: T1, Serine protease 1 (Bos taurus, UniProt P00760); experiment: In vitro inhibition constant (Ki) against […] trypsin was determined
T1 sequence (P00760 whole entry): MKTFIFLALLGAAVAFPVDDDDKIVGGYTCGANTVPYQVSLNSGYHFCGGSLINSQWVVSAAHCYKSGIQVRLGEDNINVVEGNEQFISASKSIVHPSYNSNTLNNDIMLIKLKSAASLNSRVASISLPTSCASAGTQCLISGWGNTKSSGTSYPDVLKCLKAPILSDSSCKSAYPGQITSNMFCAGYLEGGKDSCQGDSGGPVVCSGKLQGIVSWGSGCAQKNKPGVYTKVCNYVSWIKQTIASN

For `N=C(N)c1csc(CNC(=O)[C@@H]2CCCN2C(=O)[C@H](NCC(=O)O)C(c2ccccc2)c2ccccc2)n1`, the AUC [1] was 29100 ng·h/mL, the half-life [2] was 50 min and the Vd [3] was 0.189 L/kg. It also gave a Ki (Prothrombin) of 0.64 nM, a bioavailability [4] of 21% and a clearance [5] of 6 mL/min/kg.
In the case of `N=C(N)c1ccc(CNC(=O)[C@@H]2CCCN2C(=O)[C@H](NCC(=O)O)C(c2ccccc2)c2ccccc2)s1`, the Tmax [6] is reported as 30 min and 90 min, the Ki (Trypsin) is reported as 0.3 nM and the CL (mL.min-1.kg-1) [7] is reported as 5.9. For the same compound, the AUC [8] was 5150 ng·h/mL, the Ki [9] was 433 nM and the remaining at 20 µM [10] was 83%. For the same compound, the Vdss [11] was 0.23 L/kg, the half-life [2] was 47 min and the Vd [3] was 0.258 L/kg. For the same compound, the APTT (Homo sapiens [12]) was 0.23 µM, the T1/2 [13] was 54 min and the Selectivity [14] was > 10000. For the same compound, the Recovery (Homo sapiens [15]) was 95%, the remaining at 20 µM [16] was 95% and the AUC (Canis lupus familiaris [17]) was 7620 ng·h/mL. For the same compound, the AUC [18] was 6050 ng·h/mL, the T1/2 [19] was 58 min and the bioavailability (Canis lupus familiaris [20]) was 42%. For the same compound, the AUC [21] was 17600 ng·h/mL, the bioavailability [4] was 43% and the Selectivity [22] was > 10000. For the same compound, the “Concentration to double activated clotting time” value (Rattus norvegicus [23]) was 0.85 µM, the T1/2 [24] was 68 min and the clearance [5] was 9.6 mL/min/kg. It also gave a remaining at 20 µM [25] of 99%, a CL (mL.min-1.kg-1) [26] of 9.8 and an ACT (Rattus norvegicus [27]) of 12. For the same compound, the Selectivity [28] was 20, the Ki (Coagulation factor X) was 2250 nM and the bioavailability (Primates) was 15%. It also gave a Selectivity [29] of 200, a Cmax [30] of 3800 ng/mL and an inhibition in vivo at 1 mg/kg (Rattus norvegicus [31]) of 100%. For the same compound, the AUC [32] was 3420 ng·h/mL, the Ki (Plasminogen) was 7400 nM and the APTT (Rattus norvegicus [33]) was 0.97 µM. For the same compound, the T1/2 [34] was 23 min, the Vdss [35] was 0.223 L/kg and the Cmax [36] was 2100 ng/mL. The Selectivity [37] was > 10000 and the Ki (Serine protease 1) was 3 nM.
